Measured values of several laboratories.
Protocols differ between the studies behind these lines.
Target: Serine/threonine-protein kinase SIK3 (SIK3, Homo sapiens, UniProt Q9Y2K2)

The remaining binding of `CN(C(=O)c1ccccc1)c1cc(N(C)c2ccc3c(c2)CCc2ccc(C(=O)NCCN4CCOCC4)cc2C3=O)ccc1F` is reported as 74% (cell-free assay, competition with immobilised ligand; 1 µM).
With `COc1cc(Nc2cnc(C#N)c(O[C@H](C)CN(C)C)n2)ncc1-c1cnn(C)c1` the remaining activity was 89% (enzyme activity, inhibitor, radiometric; 1 µM).
`COc1cc(Cl)c(C(=O)N[C@@H](CN[C@H]2CC[C@@H](N)CC2)Cc2ccc(C#N)cc2)cc1-c1ccc(CN[C@H](C)c2ccc(C)cc2)o1` gave a remaining activity of 102% (enzyme activity, inhibitor; 1 µM).
`Cc1ccc(C(=O)Nc2ccc(CN3CCN(C)CC3)c(C(F)(F)F)c2)cc1C#Cc1cnc2cccnn12` has a remaining activity of 87% (enzyme activity, inhibitor; 23.5 nM).
With `CC(C)(C)c1nc2c(s1)c1nc(N)ncc1c1ccc(NS(=O)(=O)c3c(F)cccc3F)c(F)c12` the remaining activity was 98% (enzyme activity, inhibitor, radiometric; 1 µM).
With `Cc1sc(C(=O)NC2COC2)cc1-n1cc(NC(=O)Nc2c(F)cccc2Cl)cn1` the remaining activity was 86.9% (enzyme activity, inhibitor; 10 µM).
`Nc1ncnc2occ(-c3ccc(NC(=O)Nc4cc(C(F)(F)F)ccc4F)cc3)c12` has a remaining signal of 76% (cell-free assay, inhibitor; 20 µM).
For `FC(F)(F)Oc1cccc(-c2cnc3ccc(-c4ccncc4)nn23)c1`, the activity vs control was 102% (enzyme activity, inhibitor, radiometric; 5 µM).
`COc1cc(/C=C/C(=O)CC(=O)/C=C/c2ccc(O)c(OC)c2)ccc1O` gave an activity vs control of 91% (enzyme activity, inhibitor; 1 µM).
`O=S(=O)(NC1CCC(c2cc(F)ccc2F)(S(=O)(=O)c2ccc(Cl)cc2)CC1)C(F)(F)F` (stereo not drawn) has a remaining binding of 100% (cell-free assay, competition with immobilised ligand; 1 µM).
`O=C(Nc1cnn(-c2csc(C(=O)NC3COC3)c2)c1)Nc1c(F)cccc1Cl` gave a remaining activity of 94.5% (enzyme activity, inhibitor; 5 µM).
With `CC(C)(C)c1nc(-c2cccc(NS(=O)(=O)c3c(F)cccc3F)c2F)c(-c2ccnc(N)n2)s1` the remaining activity was 60% (enzyme activity, inhibitor, radiometric; 1 µM).
